A word on the Cmax: it is the highest concentration seen after dosing. One may read the half-life as the time in which the quantity being followed falls by half. By MRT inf is commonly meant a mean duration of stay, worked out from the concentration-time curve. As usually defined, the AUC(0-t) is the area under the concentration-time curve up to a stated or last time point. A word on the clearance: it is the volume of plasma or blood freed of the substance per unit of time. The term LD50 denotes the dose expected to kill half of the subjects tested. As a reminder, the AUC(0-inf) is total exposure, with the tail of the curve extrapolated.

Experimental findings from ChEMBL document CHEMBL5252546, “Salutaxel, a Conjugate of Docetaxel and a Muramyl Dipeptide (MDP) Analogue, Acts as Multifunctional Prodrug That Inhibits Tumor Growth and Metastasis” (J Med Chem, 2018) are described below.

Data set [1] can be described thus: Cmax in mouse plasma implanted with mouse 4T1 cells at 5.7 mg/kg,iv measured upto 72 hrs. Format: ADME, organism-based. More on the design: dose 5.7 mg/kg, time < 72 hrs, route iv.
A short description of data set [2]: Toxicity in BALB/c mouse xenografted with human A549/Taxol cells assessed as body weight loss at 5.7 mg/kg,iv administrated once per week for 3 weeks. Format: organism-based, A549/TR. The settings on record: in vivo, 504 h. In a few lines:
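Nude BALB/c nu/nu mice received subcutaneous human tumour cells into the right flank. Dosing started at mean tumour volume of 100–120 mm3, iv once weekly for 3 weeks; the taxane arm was an equimolar control. Body weight and overt side effects were monitored. Mean ± SEM, n = 8.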
(A xenograft is tissue or cells of one species grown in another, often human tumour cells in immunodeficient mice.)

Data set [3] concerns 4T1. The data set can be described thus: Antitumor activity against mouse 4T1 cells implanted in BALB/c mouse assessed as decrease in spleen MMP2 expression level at 5.7 mg/kg,iv administrated once per week for 4 weeks in presence of compound 5b by western blot assay. Format: functional, organism-based. Summed up:
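4T1 cells injected into mammary fat pads of BALB/c mice. Saline vehicle or test article given iv once weekly for 4 weeks. Spleen, lung and tumor lysates immunoblotted for MMP2/MMP9 with β-actin as loading control. Bands averaged over five mice per group, representative of two independent experiments.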
Background: In western blotting, separated proteins are transferred to a membrane and probed.

Data set [4] concerns 4T1. The data set can be described thus: Antitumor activity against mouse 4T1 cells implanted in BALB/c mouse assessed as decrease in serum MMP9 level at 5.7 mg/kg,iv administrated once per week for 4 weeks by ELISA. The data set is classed as functional, organism-based.
In data set [5] the test system is 4T1. As to the kind of experiment: Antitumor activity against mouse 4T1 cells implanted in BALB/c mouse assessed as decrease in lung metastasis at 5.7 mg/kg,iv administrated once per week for 4 weeks by H and E staining based assay. The data set is classed as functional, organism-based. In a few lines: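 BALB/c mice bearing orthotopic mammary fat pad 4T1 tumors, dosed iv weekly for 4 weeks with saline vehicle as control. Lung sections stained with hematoxylin and eosin and examined by light microscopy at 40× for metastasis, inflammatory infiltration and alveolar wall thickening.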

A short description of data set [6]: Half life in mouse plasma implanted with mouse 4T1 cells at 5.7 mg/kg,iv measured upto 72 hrs. Format: ADME, organism-based.
In data set [7] the test system is 4T1. The data set can be described thus: Antitumor activity against mouse 4T1 cells implanted in BALB/c mouse assessed as decrease in neutrophil in peripheral blood at 11.4 mg/kg,iv administrated qd for 2 days by blood smear staining microscopic analysis. Format: functional, organism-based. As to conditions: time 2.0 day. In a few lines:
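On day 19 after 4T1 implantation, mice were randomized into five groups and given iv vehicle or test article, plus ip C12-iE-DAP (50 μg/mouse) and MDP (100 μg/mouse), once daily for 2 days. Mice were killed 6 h later. Peripheral blood neutrophils/leukocytes were counted on stained blood smears at 1000×.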

Data set [8] in a line: Drug distribution in rat adrenal gland at 4 mg/kg,iv measured by 0.25 hrs. The data set is classed as ADME, organism-based. The settings on record: in vivo. Summed up:
(§1)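 Rats received 4 mg/kg iv. Parent drug and released docetaxel were assayed in tissues and plasma from the first sampling at 0.25 h to 24 h. The lower limit of quantitation was 200 ng/g.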

A short description of data set [9]: Volume of distribution at steady state in female Beagle dog at 1 mg/kg,iv measured upto 24 hrs. The data set is classed as ADME, organism-based, Canis lupus familiaris. The settings on record: in vivo, read-out: Vdss.
Data set [10] has as its system 4T1. The data set can be described thus: Antitumor activity against mouse 4T1 cells xenografted with BALB/c mouse assessed as decrease in tumor volume at 10 mg/kg,iv administrated once per week for 4 weeks. Format: functional, organism-based. Summed up: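 4T1 cells injected into the mammary fat pad of BALB/c mice; iv saline vehicle or 5, 10 or 20 mg/kg once weekly for 4 weeks; body weight, tumour volume, tumour weight, lung metastatic nodule count and metastasis score recorded; n = 10, mean ± SEM, ANOVA and Student's t test.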

The nature of data set [11]: Drug distribution in rat small intestine at 4 mg/kg,iv measured by 0.25 hrs. Format: ADME, organism-based. The settings on record: in vivo. In a few lines:
as §1

The nature of data set [12]: MRT (0 to infinity) in rat at 8 mg/kg,iv measured upto 24 hrs. As to conditions: in vivo. Format: ADME, organism-based.
A short description of data set [13]: AUC (0-t) in male rat at 8 mg/kg,iv measured upto 24 hrs. The data set is classed as ADME, organism-based. More on the design: time < 24 hrs, dose 8 mg/kg, route iv. As to conditions: in vivo. Summed up: (§2)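 Single iv dose: rats 2, 4 or 8 mg/kg by intravenous injection; Beagle dogs 1, 2 or 4 mg/kg by intravenous infusion. Plasma concentration–time data were analysed by sex and pooled. Reported parameters: Cmax, Tmax, AUC0−t, AUC0−∞, MRT0−∞, t1/2, CL, Vss, given as mean ± SD.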

Data set [14] can be described thus: Cmax in female Beagle dog at 4 mg/kg,iv measured upto 24 hrs. Format: ADME, organism-based, Canis lupus familiaris. More on the design: time < 24 hrs, dose 4 mg/kg, route iv. The settings on record: in vivo. In a few lines: (§3)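 Beagle dogs were given a single iv infusion at 1, 2 or 4 mg/kg. Plasma parent drug and released docetaxel were followed over time. Cmax, Tmax, AUC, MRT, t1/2, CL and Vss were reported by sex and for all dogs combined.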

Data set [15] has as its system 4T1. The data set can be described thus: Antitumor activity against mouse 4T1 cells implanted in BALB/c mouse assessed as decrease in serum MMP9 level at 20 mg/kg,iv administrated once per week for 4 weeks by ELISA. The data set is classed as functional, organism-based. In a few lines:
(§4)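 4T1 fat-pad model in BALB/c mice, iv 5–20 mg/kg once weekly for 4 weeks, with vehicle and naive groups; serum MMP9, TIMP-1, IL-6 and S100A9 measured by mouse ELISA kits.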
A general note: An ELISA detects its analyte on a solid surface through an enzyme-linked reagent.

The nature of data set [16]: Stability in rat plasma assessed as compound remaining at 40 uM incubated for 6 hrs. Format: ADME, cell-free.
Data set [17] can be described thus: AUC (0-t) in male rat at 4 mg/kg,iv measured upto 24 hrs. Format: ADME, organism-based. More on the design: time < 24 hrs, dose 4 mg/kg, route iv. As to conditions: in vivo. In a few lines:
as §2

A short description of data set [18]: Volume of distribution at steady state in Beagle dog at 2 mg/kg,iv measured upto 24 hrs. The data set is classed as ADME, organism-based, Canis lupus familiaris. The settings on record: in vivo, read-out: Vdss.
The nature of data set [19]: Drug distribution in rat kidney at 4 mg/kg,iv measured by 0.25 hrs. The data set is classed as ADME, organism-based. As to conditions: in vivo. Summed up:
as §1

Data set [20] concerns 4T1. The data set can be described thus: Antitumor activity against mouse 4T1 cells implanted in BALB/c mouse assessed as decrease in tumor MMP9 expression level at 5 to 20 mg/kg,iv administrated once per week for 4 weeks by western blot assay. Format: functional, organism-based. The settings on record: dose 5-20 mg/kg. In a few lines: (§5)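 4T1 fat-pad model in BALB/c mice, iv once weekly for 4 weeks; MMP9, MMP2 and NOD1 in spleen, lung and tumour by western blot, β-actin loading control; bands averaged over five mice per group, representative of two independent experiments.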

The test system of data set [21] is 4T1. As to the kind of experiment: Synergistic antitumor activity against mouse 4T1 cells xenografted with BALB/c mouse assessed as decrease in tumor weight at 10 mg/kg,iv administrated in combination with doxorubicin once per week for 4 weeks. The data set is classed as functional, organism-based.
Data set [22] can be described thus: Clearance in female Beagle dog at 1 mg/kg,iv measured upto 24 hrs. The data set is classed as ADME, organism-based, Canis lupus familiaris. As to conditions: in vivo. In a few lines: as §3
Data set [23] is described as follows: Cmax in Beagle dog at 4 mg/kg,iv measured upto 24 hrs. On the set-up: dose 4 mg/kg, time < 24 hrs, route iv. Format: ADME, organism-based, Canis lupus familiaris. The settings on record: in vivo. In a few lines: as §3
A short description of data set [24]: Acute toxicity in Sprague-Dawley rat assessed as lethal dose at iv administration. The data set is classed as organism-based. The settings on record: in vivo. In a few lines: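 Acute toxicity after a single intravenous administration. […] In dogs, an approximate lethal dose range was determined.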
Data set [25] in a line: AUC (0-infinity) in female rat at 4 mg/kg,iv measured upto 24 hrs. Format: ADME, organism-based. More on the design: time < 24 hrs, dose 4 mg/kg, route iv. The settings on record: in vivo. Summed up:
as §2

A short description of data set [26]: MRT (0 to infinity) in male rat at 8 mg/kg,iv measured upto 24 hrs. Format: ADME, organism-based. As to conditions: in vivo.
Data set [27] deals with 4T1. The data set can be described thus: Antitumor activity against mouse 4T1 cells implanted in BALB/c mouse assessed as decrease in spleen MMP2 expression level at 5 to 20 mg/kg,iv administrated once per week for 4 weeks by western blot assay. The data set is classed as functional, organism-based. As to conditions: dose 5-20 mg/kg. In a few lines: as §5
Data set [28] is described as follows: Half life in Beagle dog at 1 mg/kg,iv measured upto 24 hrs. Format: ADME, organism-based, Canis lupus familiaris. As to conditions: in vivo.
A short description of data set [29]: Half life in rat at 8 mg/kg,iv measured upto 24 hrs. Format: ADME, organism-based. The settings on record: in vivo.
For data set [30], the system named is 4T1. The data set can be described thus: Antitumor activity against mouse 4T1 cells implanted in BALB/c mouse assessed as decrease in serum IL-6 level at 20 mg/kg,iv administrated once per week for 4 weeks by ELISA. Format: functional, organism-based. Summed up: as §4
The nature of data set [31]: Stability in monkey plasma assessed as compound remaining at 40 uM incubated for 6 hrs. Format: ADME, cell-free, Macaca mulatta. The settings on record: rhesus monkey.

Activity calls are given as the source filed them. The calls are words filed in the database; no cut-off is given here.

Turning to `CC(=O)O[C@@]12CO[C@@H]1C[C@H](O)[C@@]1(C)C(=O)[C@H](O)C3=C(C)[C@@H](OC(=O)[C@H](O)[C@@H](NC(=O)OC(C)(C)C)c4ccccc4)C[C@@](O)([C@@H](OC(=O)c4ccccc4)[C@H]21)C3(C)C` [DOCETAXEL ANHYDROUS], in data set [1], the highest level (Cmax) was 8.09 µM. Also, the Activity entry in [2] is “Non-Toxic”. Moreover, the result with 4T1 [3] was inactive. In addition, the outcome with 4T1 [4], in the data set on 4T1 [5] and in the data set on 4T1 [7] was Active. The compound further showed a half-life in [6] of 217 min.

`CC(=O)O[C@@]12CO[C@@H]1C[C@H](O)[C@@]1(C)C(=O)[C@H](O)C3=C(C)[C@@H](OC(=O)[C@H](OC(=O)CCC(=O)NCCCC[C@H](NC(=O)CC[C@@H](NC(=O)[C@H](C)NC(=O)/C=C/c4ccc(F)cc4Cl)C(N)=O)C(=O)O)[C@@H](NC(=O)OC(C)(C)C)c4ccccc4)C[C@@](O)([C@@H](OC(=O)c4ccccc4)[C@H]21)C3(C)C`: the Drug uptake entry in data set [8], in data set [11] and in data set [19] was “Active” each time. Also, the Vd was found to be 0.204 L/kg in [9] and 0.083 L/kg in data set [18]. For the same compound, the result in the data set with 4T1 [10], in the data set on 4T1 [15], in the data set on 4T1 [21] and in the data set with 4T1 [30] was Active. Moreover, the MRT inf stood at 33.1 min in data set [12] and 37.9 min in data set [26]. Further, the AUC(0-t) at 24 h in data set [13] worked out at 52300 ng·h/mL; in data set [17] it was 20700 ng·h/mL. The Cmax in data set [14] came out at 30800 ng/mL; in data set [23], 30100 ng/mL. Besides, the Stability entry in data set [16] and in [31] was “Stable” in each case. Besides, the outcome in the data set on 4T1 [20] and with 4T1 [27] was inactive. This compound also had a clearance in data set [22] of 11.2 mL/min/kg. Also, the LD50 in data set [24] came to 13.2 mg/kg. The compound also gave an AUC(0-inf) in data set [25] of 13000 ng·h/mL. Moreover, the half-life in data set [28] is 21.3 min; in [29] it was 18.3 min.
